From ChEMBL document CHEMBL5357066, “Development of Novel Membrane Disrupting Lipoguanidine Compounds Sensitizing Gram-Negative Bacteria to Antibiotics” (ACS Med Chem Lett, 2024)

What was measured:
Erythrocyte = test: Hemolytic activity in human Red blood cells at 512 microg/ml measured after 1 hrs by absorbance based assay; assay type: toxicity, cell-based; conditions: dose 512 µg/ml
Method in brief: (§1)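 Titrations in PBS were incubated with freshly collected human red blood cells for 1 h at 37 °C. Controls were 0.1% Triton-X-100 (full lysis) and PBS alone (no lysis). After centrifugation, supernatant OD550 was read. % haemolysis = (AP−AB)/(AC−AB)×100. Data are means and standard error of three biological replicates.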

Acinetobacter baumannii [1] = test: Synergistic antibacterial activity against Acinetobacter baumannii ATCC 17978 assessed as novobiocin MIC at <=0.25 times MIC incubated for overnight by microbroth dilution checkerboard assay; assay type: functional
Method in brief: (§2)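 Checkerboard microdilution under MIC conditions (TSB, overnight, 37 °C). Two-fold series of each agent were combined on one plate before bacteria were added, and single-agent MICs were measured on the same plate. FIC = sum of combination MIC/alone MIC for each agent, taken from the most synergistic well. Three independent repeats, mean ± SD. ≤0.5 was taken as strong synergy and 0.5–<1 as weak.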

Acinetobacter baumannii [2] = test: Synergistic antibacterial activity against Acinetobacter baumannii ATCC 17978 assessed as fold change in novobiocin MIC at <=0.25 times MIC incubated for overnight by microbroth dilution checkerboard assay relative to novobiocin alone; assay type: functional; method in brief: as §2
Pseudomonas aeruginosa [3] = test: Synergistic antibacterial activity against Pseudomonas aeruginosa PAO1 assessed as novobiocin MIC at <=0.25 times MIC incubated for overnight by microbroth dilution checkerboard assay; assay type: functional
Method in brief: (§3)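 Checkerboard microdilution in Tryptic Soy Broth, run like the MIC assay. Overnight TSB cultures were back-diluted to OD 0.01 and added 1:1 to the combined two-fold series of both agents, then incubated overnight at 37 °C. Growth/no-growth was called at <0.1 OD600. MICs alone were read on the same plates. FIC index came from the most synergistic well; three independent repeats, mean ± SD.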

Klebsiella pneumoniae [4] = test: Synergistic antibacterial activity against […] Klebsiella pneumoniae M6 assessed as novobiocin MIC at <=0.25 times MIC incubated for overnight by microbroth dilution checkerboard assay; assay type: functional
Method in brief: (§4)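 Checkerboard run under the MIC conditions (TSB, overnight, 37 °C). Antibiotic and lipoguanidine 2-fold series were combined on one plate before bacteria were added. Growth/no-growth was scored as for the MIC (<0.1 OD600). Single-agent MICs were measured on the same plates. Three independent repeats were done.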

Pseudomonas aeruginosa [5] = test: Synergistic antibacterial activity against Pseudomonas aeruginosa NCTC 13437 assessed as fold change in novobiocin MIC at <=0.25 times MIC incubated for overnight by microbroth dilution checkerboard assay relative to novobiocin alone; assay type: functional; method in brief: as §2
Klebsiella pneumoniae [6] = test: Synergistic antibacterial activity against Klebsiella pneumoniae NCTC 13368 assessed as fold change in novobiocin MIC at <=0.25 times MIC incubated for overnight by microbroth dilution checkerboard assay relative to novobiocin alone; assay type: functional; method in brief: as §2
Klebsiella pneumoniae [7] = test: Synergistic antibacterial activity against […] Klebsiella pneumoniae NCTC 13368 assessed as novobiocin MIC at <=0.25 times MIC incubated for overnight by microbroth dilution checkerboard assay; assay type: functional; method in brief: as §4
Pseudomonas aeruginosa [8] = test: Synergistic antibacterial activity against Pseudomonas aeruginosa PAO1 assessed as fold change in novobiocin MIC at <=0.25 times MIC incubated for overnight by microbroth dilution checkerboard assay relative to novobiocin alone; assay type: functional; method in brief: as §3
Acinetobacter baumannii [9] = test: Synergistic antibacterial activity against Acinetobacter baumannii AYE assessed as fold change in novobiocin MIC at <=0.25 times MIC incubated for overnight by microbroth dilution checkerboard assay relative to novobiocin alone; assay type: functional; method in brief: as §2
Acinetobacter baumannii [10] = test: Synergistic antibacterial activity against Acinetobacter baumannii AYE assessed as novobiocin MIC at <=0.25 times MIC incubated for overnight by microbroth dilution checkerboard assay; assay type: functional; method in brief: as §2
Klebsiella pneumoniae [11] = test: Synergistic antibacterial activity against Klebsiella pneumoniae M6 assessed as fold change in novobiocin MIC at <=0.25 times MIC incubated for overnight by microbroth dilution checkerboard assay relative to novobiocin alone; assay type: functional; method in brief: as §2
Escherichia coli [12] = test: Synergistic antibacterial activity against Escherichia coli NCTC 12923 assessed as novobiocin MIC at <=0.25 times MIC incubated for overnight by microbroth dilution checkerboard assay; assay type: functional; method in brief: as §2
Pseudomonas aeruginosa [13] = test: Synergistic antibacterial activity against Pseudomonas aeruginosa NCTC 13437 assessed as novobiocin MIC at <=0.25 times MIC incubated for overnight by microbroth dilution checkerboard assay; assay type: functional; method in brief: as §3
[14] = Hemolytic activity in human Red blood cells at 512 microg/ml measured after 1 hrs by absorbance based assay relative to control; assay type: toxicity, cell-based, Erythrocyte; conditions: red blood cells (erythrocytes), at 512 µg/mL, read-out: Activity; method in brief: as §1
Pseudomonas aeruginosa [15] = test: Synergistic antibacterial activity against Pseudomonas aeruginosa NCTC 13437 assessed as bacterial growth inhibition incubated for overnight in presence of PBMN by microbroth dilution method relative to control; assay type: functional
Method in brief: (§5)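 Adapted broth microdilution in TSB. The test compound was in a 2-fold dilution series, with PMBN added at a fixed 30 µg/mL. Bacteria at OD 0.02 were added, and plates were incubated overnight at 37 °C. Growth/no growth was read as for the MIC (<0.1 OD600).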

Pseudomonas aeruginosa [16] = test: Synergistic antibacterial activity against Pseudomonas aeruginosa PAO1 assessed as bacterial growth inhibition incubated for overnight in presence of […] by microbroth dilution method relative to control; assay type: functional
Method in brief: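 Fixed-concentration combination MIC in TSB. The first agent was set in a two-fold dilution series (100 µL/well), then 50 µL/well of the second agent at a fixed concentration was added; PMBN was fixed at 30 µg/mL. Bacteria at OD 0.02 (50 µL) went into 150 µL of compounds, overnight at 37 °C. MIC was the lowest concentration without visible growth (<0.1 OD600).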

Acinetobacter baumannii [17] = test: Synergistic antibacterial activity against Acinetobacter baumannii ATCC 17978 assessed as bacterial growth inhibition incubated for overnight in presence of PBMN by microbroth dilution method relative to control; assay type: functional; method in brief: as §5
Acinetobacter baumannii [18] = test: Synergistic antibacterial activity against Acinetobacter baumannii AYE assessed as bacterial growth inhibition incubated for overnight in presence of PBMN by microbroth dilution method relative to control; assay type: functional; method in brief: as §5
Klebsiella pneumoniae [19] = test: Synergistic antibacterial activity against Klebsiella pneumoniae NCTC 13368 assessed as bacterial growth inhibition incubated for overnight in presence of PBMN by microbroth dilution method relative to control; assay type: functional; method in brief: as §5
Escherichia coli [20] = test: Synergistic antibacterial activity against Escherichia coli NCTC 12923 assessed as bacterial growth inhibition incubated for overnight in presence of PBMN by microbroth dilution method relative to control; assay type: functional; method in brief: as §5
Klebsiella pneumoniae [21] = test: Synergistic antibacterial activity against Klebsiella pneumoniae M6 assessed as bacterial growth inhibition incubated for overnight in presence of PBMN by microbroth dilution method relative to control; assay type: functional; method in brief: as §5

| Compound | Activity (Erythrocyte) | MIC (Acinetobacter baumannii [1]) [µg/mL] | fold change (FC) (Acinetobacter baumannii [2]) | MIC (Pseudomonas aeruginosa [3]) [µg/mL] | MIC (Klebsiella pneumoniae [4]) [µg/mL] | fold change (FC) (Pseudomonas aeruginosa [5]) | fold change (FC) (Klebsiella pneumoniae [6]) | MIC (Klebsiella pneumoniae [7]) [µg/mL] | fold change (FC) (Pseudomonas aeruginosa [8]) | fold change (FC) (Acinetobacter baumannii [9]) | MIC (Acinetobacter baumannii [10]) [µg/mL] | fold change (FC) (Klebsiella pneumoniae [11]) | MIC (Escherichia coli [12]) [µg/mL] | MIC (Pseudomonas aeruginosa [13]) [µg/mL] | inhibition (INH) (Pseudomonas aeruginosa [15]) [%] | inhibition (INH) (Pseudomonas aeruginosa [16]) [%] | inhibition (INH) (Acinetobacter baumannii [17]) [%] | inhibition (INH) (Acinetobacter baumannii [18]) [%] | inhibition (INH) (Klebsiella pneumoniae [19]) [%] | inhibition (INH) (Escherichia coli [20]) [%] | further results |
| --- | --- | --- | --- | --- | --- | --- | --- | --- | --- | --- | --- | --- | --- | --- | --- | --- | --- | --- | --- | --- | --- |
| CCCCC/C=C\C/C=C\CCCCCCCCNC(=N)NCCCCN | Toxic | 1 | 0 | > 128 | 64 | 0 | 0 | > 128 | 0 | >=4 | 1 | 0 | > 128 | > 128 | – | – | – | – | – | – | hemolysis at 1 h, 512 microg/ml [14]: 100% |
| CCCCCCCC/C=C\CCCCCCCCNC(=N)NCCCCN | Toxic | ≤ 0.125 | >=4 | > 128 | 16 | 0 | 0 | > 128 | 0 | >=4 | ≤ 0.125 | >=4 | > 128 | > 128 | <20 | <20 | <20 | <20 | <20 | <20 | inhibition (INH) (Klebsiella pneumoniae [21]): <20% |
| CCCCCCCCCCCCNC(=N)NCCCCN | Toxic | – | – | – | – | – | – | – | – | – | – | – | – | – | <20 | <20 | <20 | <20 | <20 | <20 | inhibition (INH) (Klebsiella pneumoniae [21]): <20% |
